Measurements as given in ChEMBL document CHEMBL4330069, “Boosting the efficacy of anti-MRSA β-lactam antibiotics via an easily accessible, non-cytotoxic and orally bioavailable FtsZ inhibitor” (Eur J Med Chem, 2019).
Converted amounts (≈) assume the structure as drawn.

Assays:
[1] = tested on: Staphylococcus aureus; assay: Synergistic antibacterial activity against multidrug-resistant Staphylococcus aureus isolate 3580 assessed as fractional Inhibitory concentration index in presence of methicillin by broth microdilution assay; type: functional
[2] = tested on: Staphylococcus aureus; assay: Synergistic antibacterial activity against multidrug-resistant Staphylococcus aureus isolate 2919 in presence of methicillin by broth microdilution assay; type: functional
Method in brief: (§1)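 CLSI broth microdilution on clinical MRSA isolates. MICs were measured for the β-lactam alone, the test agent alone and the two combined. Compounds were dissolved in DMSO, and growth inhibition was scored by eye. FIC index is the sum, over both agents, of MIC in combination divided by MIC alone. An FIC index ≤0.5 was taken as synergy.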

[3] = tested on: Staphylococcus aureus; assay: Synergistic antibacterial activity against multidrug-resistant Staphylococcus aureus isolate 2901 in presence of cloxacillin by broth microdilution assay; type: functional; method in brief: as §1
[4] = tested on: Staphylococcus aureus; assay: Synergistic antibacterial activity against multidrug-resistant Staphylococcus aureus isolate 3267 assessed as fractional Inhibitory concentration index in presence of methicillin by broth microdilution assay; type: functional
[5] = tested on: Staphylococcus aureus; assay: Synergistic antibacterial activity against multidrug-resistant Staphylococcus aureus isolate 2973 assessed as fractional Inhibitory concentration index in presence of methicillin by broth microdilution assay; type: functional
[6] = tested on: Staphylococcus aureus; assay: Synergistic antibacterial activity against multidrug-resistant Staphylococcus aureus isolate 3589 in presence of methicillin by broth microdilution assay; type: functional
[7] = tested on: Staphylococcus aureus; assay: Synergistic antibacterial activity against multidrug-resistant Staphylococcus aureus isolate 2490 in presence of cloxacillin by broth microdilution assay; type: functional
Method in brief: (§2)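 Clinical MRSA isolate panel; compound and β-lactam tested alone and in combination by CLSI broth microdilution, compounds dissolved in DMSO, growth inhibition scored by eye, run in duplicate. FIC index = FIC(compound) + FIC(drug), each the MIC in combination divided by the MIC alone; an index ≤ 0.5 was called synergy.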

[8] = tested on: Staphylococcus aureus; assay: Synergistic antibacterial activity against multidrug-resistant Staphylococcus aureus isolate 2516 in presence of meropenem by broth microdilution assay; type: functional; method in brief: as §1
[9] = tested on: Staphylococcus aureus; assay: Antibacterial activity against multidrug-resistant Staphylococcus aureus isolate 3332 by broth microdilution assay; type: functional
Method in brief: (§3)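 Broth microdilution MIC per CLSI guidelines against clinical MRSA isolates, for β-lactams and test compound alone and in combination. Compounds were dissolved in DMSO. Growth was read by eye, in duplicate. FIC index = FIC(compound) + FIC(drug); synergy defined as FIC index ≤0.5.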

[10] = tested on: Staphylococcus aureus; assay: Synergistic antibacterial activity against multidrug-resistant Staphylococcus aureus isolate 2490 in presence of methicillin by broth microdilution assay; type: functional; method in brief: as §2
[11] = tested on: Staphylococcus aureus; assay: Synergistic antibacterial activity against multidrug-resistant Staphylococcus aureus isolate 774 in presence of cloxacillin by broth microdilution assay; type: functional
[12] = tested on: Staphylococcus aureus; assay: Synergistic antibacterial activity against multidrug-resistant Staphylococcus aureus isolate 1402 in presence of methicillin by broth microdilution assay; type: functional; method in brief: as §2
[13] = tested on: Staphylococcus aureus; assay: Synergistic antibacterial activity against multidrug-resistant Staphylococcus aureus isolate 2901 in presence of amoxicillin by broth microdilution assay; type: functional; method in brief: as §1
[14] = tested on: Staphylococcus aureus; assay: Antibacterial activity against multidrug-resistant Staphylococcus aureus isolate 1402 by broth microdilution assay; type: functional; method in brief: as §3
[15] = tested on: Staphylococcus aureus; assay: Synergistic antibacterial activity against multidrug-resistant Staphylococcus aureus isolate 358 in presence of amoxicillin by broth microdilution assay; type: functional
[16] = tested on: Staphylococcus aureus; assay: Antibacterial activity against multidrug-resistant Staphylococcus aureus isolate 1344 by broth microdilution assay; type: functional; method in brief: as §3
[17] = tested on: Staphylococcus aureus; assay: Synergistic antibacterial activity against multidrug-resistant Staphylococcus aureus isolate 2895 assessed as fractional Inhibitory concentration index in presence of cefuroxime by broth microdilution assay; type: functional
[18] = tested on: Staphylococcus aureus; assay: Synergistic antibacterial activity against multidrug-resistant Staphylococcus aureus isolate 1717 assessed as fractional Inhibitory concentration index in presence of meropenem by broth microdilution assay; type: functional
Method in brief: (§4)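 CLSI broth microdilution run on clinical MRSA isolates with each β-lactam alone, the test agent alone, and the two combined; agents dissolved in DMSO. Growth inhibition was read by eye. FIC index = FIC(compound) + FIC(β-lactam), where each FIC is the MIC in combination divided by the MIC alone. An index ≤0.5 was taken as synergy.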

[19] = tested on: Staphylococcus aureus; assay: Antibacterial activity against multidrug-resistant Staphylococcus aureus ATCC 43300 infected in BALB/C mouse assessed as mouse survival at 50 mg/kg, ip bid co-administered with 25 mg/kg, ip bid cefuroxime measured on day 4 post infection (reference value: 50%)
[20] = tested on: Staphylococcus aureus; assay: Antibacterial activity against multidrug-resistant Staphylococcus aureus isolate 358 by broth microdilution assay; type: functional; method in brief: as §3
[21] = tested on: Staphylococcus aureus; assay: Synergistic antibacterial activity against multidrug-resistant Staphylococcus aureus isolate 1402 assessed as fractional Inhibitory concentration index in presence of methicillin by broth microdilution assay; type: functional; method in brief: as §4
[22] = tested on: Staphylococcus aureus; assay: Synergistic antibacterial activity against multidrug-resistant Staphylococcus aureus isolate 200 assessed as fractional Inhibitory concentration index in presence of cloxacillin by broth microdilution assay; type: functional; method in brief: as §4
[23] = tested on: Staphylococcus aureus; assay: Synergistic antibacterial activity against multidrug-resistant Staphylococcus aureus isolate 231 in presence of cefuroxime by broth microdilution assay; type: functional; method in brief: as §2
[24] = tested on: Staphylococcus aureus; assay: Synergistic antibacterial activity against multidrug-resistant Staphylococcus aureus isolate 2490 assessed as fractional Inhibitory concentration index in presence of cefuroxime by broth microdilution assay; type: functional; method in brief: as §4
[25] = tested on: Staphylococcus aureus; assay: Synergistic antibacterial activity against multidrug-resistant Staphylococcus aureus isolate 1749 in presence of meropenem by broth microdilution assay; type: functional; method in brief: as §2
[26] = tested on: Staphylococcus aureus; assay: Synergistic antibacterial activity against multidrug-resistant Staphylococcus aureus isolate 2895 in presence of methicillin by broth microdilution assay; type: functional; method in brief: as §1
[27] = tested on: Staphylococcus aureus; assay: Synergistic antibacterial activity against multidrug-resistant Staphylococcus aureus isolate 1402 assessed as fractional Inhibitory concentration index in presence of meropenem by broth microdilution assay; type: functional; method in brief: as §4
[28] = tested on: Staphylococcus aureus; assay: Synergistic antibacterial activity against multidrug-resistant Staphylococcus aureus isolate 2728 in presence of amoxicillin by broth microdilution assay; type: functional; method in brief: as §1
[29] = tested on: Staphylococcus aureus; assay: Synergistic antibacterial activity against multidrug-resistant Staphylococcus aureus isolate 2224 in presence of cefuroxime by broth microdilution assay; type: functional; method in brief: as §2
[30] = tested on: Staphylococcus aureus; assay: Synergistic antibacterial activity against multidrug-resistant Staphylococcus aureus isolate 3267 in presence of cefuroxime by broth microdilution assay; type: functional; method in brief: as §1
[31] = tested on: Staphylococcus aureus; assay: Synergistic antibacterial activity against multidrug-resistant Staphylococcus aureus isolate 774 assessed as fractional Inhibitory concentration index in presence of meropenem by broth microdilution assay; type: functional
[32] = tested on: Staphylococcus aureus; assay: Synergistic antibacterial activity against multidrug-resistant Staphylococcus aureus isolate 85 in presence of meropenem by broth microdilution assay; type: functional
[33] = tested on: Staphylococcus aureus; assay: Synergistic antibacterial activity against multidrug-resistant Staphylococcus aureus isolate 256 assessed as fractional Inhibitory concentration index in presence of cefuroxime by broth microdilution assay; type: functional
[34] = tested on: Staphylococcus aureus; assay: Synergistic antibacterial activity against multidrug-resistant Staphylococcus aureus isolate 1344 in presence of meropenem by broth microdilution assay; type: functional; method in brief: as §2
[35] = tested on: Staphylococcus aureus; assay: Synergistic antibacterial activity against multidrug-resistant Staphylococcus aureus isolate 757 assessed as fractional Inhibitory concentration index in presence of methicillin by broth microdilution assay; type: functional
[36] = tested on: Staphylococcus aureus; assay: Synergistic antibacterial activity against multidrug-resistant Staphylococcus aureus isolate 254 in presence of amoxicillin by broth microdilution assay; type: functional; method in brief: as §1
[37] = tested on: Staphylococcus aureus; assay: Synergistic antibacterial activity against multidrug-resistant Staphylococcus aureus isolate 254 assessed as fractional Inhibitory concentration index in presence of methicillin by broth microdilution assay; type: functional
[38] = tested on: Staphylococcus aureus; assay: Synergistic antibacterial activity against multidrug-resistant Staphylococcus aureus isolate 757 in presence of meropenem by broth microdilution assay; type: functional

Q: With `CCCCCCCCCNc1ccc(F)c(C(N)=O)c1F` as the molecule, how does the “fractional inhibitory concentration index (FICI)” value [1] read?
A: Its value is 0.2.

Q: And the MIC [2]?
A: Its MIC is 4 µg/mL.

Q: What about the MIC [3] of the same molecule?
A: The MIC was 0.5 µg/mL.

Q: And the “fractional inhibitory concentration index (FICI)” value [4]?
A: The value was 0.1.

Q: And the “fractional inhibitory concentration index (FICI)” value [5]?
A: The value was 0.3.

Q: And the MIC [6]?
A: Its MIC is 4 µg/mL.

Q: What about the MIC [7] of the same molecule?
A: The MIC was 1 µg/mL.

Q: And the MIC [8]?
A: The MIC was 4 µg/mL.

Q: What about the MIC [9] of the same molecule?
A: Its MIC is 16 µg/mL (≈ 53.6 µM).

Q: What about the MIC [10] of the same molecule?
A: Its MIC is 4 µg/mL.

Q: And the MIC [11]?
A: The MIC was 1 µg/mL.

Q: And the MIC [12]?
A: The MIC was 2 µg/mL.

Q: What about the MIC [13] of the same molecule?
A: Its MIC is 16 µg/mL.

Q: And the MIC [14]?
A: The MIC was 4 µg/mL (≈ 13.4 µM).

Q: What about the MIC [15] of the same molecule?
A: Its MIC is 4 µg/mL.

Q: And the MIC [16]?
A: Its MIC is 16 µg/mL (≈ 53.6 µM).

Q: And the “fractional inhibitory concentration index (FICI)” value [17]?
A: Its value is 0.3.

Q: What about the “fractional inhibitory concentration index (FICI)” value [18] of the same molecule?
A: The value was 3.

Q: And the Activity [19]?
A: Its Activity is 100%.

Q: And the MIC [20]?
A: Its MIC is 16 µg/mL (≈ 53.6 µM).

Q: And the “fractional inhibitory concentration index (FICI)” value [21]?
A: Its value is 0.6.

Q: And the “fractional inhibitory concentration index (FICI)” value [22]?
A: Its value is 1.

Q: And the MIC [23]?
A: The MIC was 4 µg/mL.

Q: What about the “fractional inhibitory concentration index (FICI)” value [24] of the same molecule?
A: The value was 0.2.

Q: What about the MIC [25] of the same molecule?
A: The MIC was 4 µg/mL.

Q: And the MIC [26]?
A: Its MIC is 4 µg/mL.

Q: What about the “fractional inhibitory concentration index (FICI)” value [27] of the same molecule?
A: The value was 5.

Q: And the MIC [28]?
A: The MIC was 8 µg/mL.

Q: And the MIC [29]?
A: Its MIC is 2 µg/mL.

Q: What about the MIC [30] of the same molecule?
A: The MIC was 2 µg/mL.

Q: And the “fractional inhibitory concentration index (FICI)” value [31]?
A: Its value is 0.1.

Q: And the MIC [32]?
A: Its MIC is 8 µg/mL.

Q: What about the “fractional inhibitory concentration index (FICI)” value [33] of the same molecule?
A: Its value is 0.

Q: And the MIC [34]?
A: The MIC was 16 µg/mL.

Q: What about the “fractional inhibitory concentration index (FICI)” value [35] of the same molecule?
A: The value was 0.1.

Q: And the MIC [36]?
A: The MIC was 8 µg/mL.

Q: And the “fractional inhibitory concentration index (FICI)” value [37]?
A: The value was 0.3.

Q: What about the MIC [38] of the same molecule?
A: Its MIC is 16 µg/mL.
